Reference: ChEMBL document CHEMBL3627623, “Catecholic amides as potential selective phosphodiesterase 4D inhibitors: Design, synthesis, pharmacological evaluation and structure-activity relationships” (Bioorg Med Chem, 2015)

Legend:
[1] = biological target: 3',5'-cyclic-AMP phosphodiesterase 4B (Homo sapiens, UniProt Q07343); test: Inhibition of human full-length PDE4B1 using AM-Cyclic-3',5'-AMP after 60 mins by fluorescence polarization assay
Homo sapiens [2] = species: Homo sapiens; test: Selectivity ratio of IC50 for human full-length PDE4B1 to IC50 for human full-length PDE4D7
Phosphodiesterase 4 = Phosphodiesterase 4 (Homo sapiens, UniProt P27815+Q08499+Q07343+Q08493); test: Inhibition of core catalytic domains of human PDE4 using AM-Cyclic-3',5'-AMP after 60 mins by fluorescence polarization assay; assay type: protein assay
[3] = biological target: 3',5'-cyclic-AMP phosphodiesterase 4D (Homo sapiens, UniProt Q08499); test: Inhibition of human full-length PDE4D7 using AM-Cyclic-3',5'-AMP after 60 mins by fluorescence polarization assay
[4] = biological target: cGMP-dependent 3',5'-cyclic phosphodiesterase (Homo sapiens) (UniProt O00408); details: 10 uM
[5] = biological target: cAMP and cAMP-inhibited cGMP 3',5'-cyclic phosphodiesterase 10A (Homo sapiens) (UniProt Q9Y233); test: Inhibition of human PDE10A2 using AM-Cyclic-3',5'-AMP at 10 uM after 60 mins by fluorescence polarization assay
Outline: (§1)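 Recombinant human PDE isoforms in 40 mM MOPS pH 7.5, 0.5 mM EDTA, 15 mM MgCl2, 0.15 mg/mL BSA, 1 mM DTT, 0.05% Proclin 200. […] Final DMSO 1%; 60 min at 25 °C. Binding agent was added, then 1 h more. Fluorescence polarization read at ex 360/em 480 nm. IC50 or single-concentration % inhibition; mean of two experiments.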

[6] = biological target: High affinity cAMP-specific and IBMX-insensitive 3',5'-cyclic phosphodiesterase 8A (Homo sapiens) (UniProt O60658); test: Inhibition of human PDE8A1 using AM-Cyclic-3',5'-AMP at 10 uM after 60 mins by fluorescence polarization assay; outline: as §1
[7] = biological target: cGMP-inhibited 3',5'-cyclic phosphodiesterase 3B (Homo sapiens) (UniProt Q13370); details: 10 uM
[8] = biological target: Dual specificity calcium/calmodulin-dependent 3',5'-cyclic nucleotide phosphodiesterase 1A (Homo sapiens) (UniProt P54750); test: Inhibition of human PDE1A using AM-Cyclic-3',5'-AMP at 10 uM after 60 mins by fluorescence polarization assay; outline: as §1
[9] = biological target: High affinity 3',5'-cyclic-AMP phosphodiesterase 7A (Homo sapiens) (UniProt Q13946); details: 10 uM
[10] = biological target: High affinity cGMP-specific 3',5'-cyclic phosphodiesterase 9A (Homo sapiens) (UniProt O76083); test: Inhibition of human PDE9A2 using AM-Cyclic-3',5'-AMP at 10 uM after 60 mins by fluorescence polarization assay; outline: as §1
[11] = biological target: cGMP-specific 3',5'-cyclic phosphodiesterase (Homo sapiens) (UniProt O76074); test: Inhibition of human PDE5A using AM-Cyclic-3',5'-AMP at 10 uM after 60 mins by fluorescence polarization assay; outline: as §1
[12] = biological target: Dual 3',5'-cyclic-AMP and -GMP phosphodiesterase 11A (Homo sapiens) (UniProt Q9HCR9); details: 10 uM
Homo sapiens [13] = species: Homo sapiens; test: Selectivity ratio of IC50 for PDE4B2 (unknown origin) to IC50 for PDE4D3 (unknown origin)
Homo sapiens [14] = species: Homo sapiens; test: Selectivity ratio of IC50 for PDE4B1 (unknown origin) to IC50 for PDE4D7 (unknown origin)
Homo sapiens [15] = species: Homo sapiens; test: Selectivity ratio of IC50 for PDE4B2 (unknown origin) to IC50 for PDE4D4 (unknown origin)
Homo sapiens [16] = species: Homo sapiens; test: Selectivity ratio of IC50 for PDE4B (unknown origin) to IC50 for PDE4D (unknown origin)

3',5'-cyclic-AMP phosphodiesterase 4D, sequence (Q08499 whole entry): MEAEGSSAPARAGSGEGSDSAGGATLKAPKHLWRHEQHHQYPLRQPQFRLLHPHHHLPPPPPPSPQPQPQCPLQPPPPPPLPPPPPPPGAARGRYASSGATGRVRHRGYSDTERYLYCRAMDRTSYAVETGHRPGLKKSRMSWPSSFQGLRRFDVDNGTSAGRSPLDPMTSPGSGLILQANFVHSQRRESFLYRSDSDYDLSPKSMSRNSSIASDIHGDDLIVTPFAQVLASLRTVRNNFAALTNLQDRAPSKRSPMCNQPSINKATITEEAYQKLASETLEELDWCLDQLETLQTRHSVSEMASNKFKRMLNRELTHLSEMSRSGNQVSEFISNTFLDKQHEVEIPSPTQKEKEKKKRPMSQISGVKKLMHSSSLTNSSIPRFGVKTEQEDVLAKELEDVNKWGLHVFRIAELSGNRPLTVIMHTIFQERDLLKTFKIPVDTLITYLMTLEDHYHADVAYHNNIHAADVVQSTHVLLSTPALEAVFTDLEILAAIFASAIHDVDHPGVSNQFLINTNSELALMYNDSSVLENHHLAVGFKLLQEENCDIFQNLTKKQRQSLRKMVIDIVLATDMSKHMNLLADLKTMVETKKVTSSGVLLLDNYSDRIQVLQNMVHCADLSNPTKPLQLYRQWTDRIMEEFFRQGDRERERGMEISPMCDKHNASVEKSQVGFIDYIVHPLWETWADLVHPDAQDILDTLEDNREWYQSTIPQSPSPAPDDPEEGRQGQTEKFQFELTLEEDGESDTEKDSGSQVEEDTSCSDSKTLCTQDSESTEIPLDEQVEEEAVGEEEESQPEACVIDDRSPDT
3',5'-cyclic-AMP phosphodiesterase 4B, sequence (Q07343 whole entry): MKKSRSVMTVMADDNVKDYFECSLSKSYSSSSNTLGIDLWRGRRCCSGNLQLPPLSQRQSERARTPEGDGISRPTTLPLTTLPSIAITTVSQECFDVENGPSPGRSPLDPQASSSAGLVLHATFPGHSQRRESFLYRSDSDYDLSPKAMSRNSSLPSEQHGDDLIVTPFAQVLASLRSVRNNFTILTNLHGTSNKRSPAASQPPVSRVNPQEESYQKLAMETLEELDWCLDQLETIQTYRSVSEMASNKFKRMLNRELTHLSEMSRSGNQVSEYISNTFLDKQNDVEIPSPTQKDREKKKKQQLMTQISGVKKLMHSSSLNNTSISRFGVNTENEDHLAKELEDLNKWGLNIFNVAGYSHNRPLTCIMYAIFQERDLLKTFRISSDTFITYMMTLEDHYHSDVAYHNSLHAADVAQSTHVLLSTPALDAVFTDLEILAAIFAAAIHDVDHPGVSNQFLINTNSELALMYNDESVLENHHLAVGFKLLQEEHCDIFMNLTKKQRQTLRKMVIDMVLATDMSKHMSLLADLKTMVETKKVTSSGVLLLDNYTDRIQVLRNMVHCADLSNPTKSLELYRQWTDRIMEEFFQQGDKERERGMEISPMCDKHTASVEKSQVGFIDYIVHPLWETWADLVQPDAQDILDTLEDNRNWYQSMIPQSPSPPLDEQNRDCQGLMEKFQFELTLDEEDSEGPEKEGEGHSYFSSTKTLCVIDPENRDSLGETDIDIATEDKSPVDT
Dual specificity calcium/calmodulin-dependent 3',5'-cyclic nucleotide phosphodiesterase 1A (Homo sapiens), sequence (P54750 whole entry): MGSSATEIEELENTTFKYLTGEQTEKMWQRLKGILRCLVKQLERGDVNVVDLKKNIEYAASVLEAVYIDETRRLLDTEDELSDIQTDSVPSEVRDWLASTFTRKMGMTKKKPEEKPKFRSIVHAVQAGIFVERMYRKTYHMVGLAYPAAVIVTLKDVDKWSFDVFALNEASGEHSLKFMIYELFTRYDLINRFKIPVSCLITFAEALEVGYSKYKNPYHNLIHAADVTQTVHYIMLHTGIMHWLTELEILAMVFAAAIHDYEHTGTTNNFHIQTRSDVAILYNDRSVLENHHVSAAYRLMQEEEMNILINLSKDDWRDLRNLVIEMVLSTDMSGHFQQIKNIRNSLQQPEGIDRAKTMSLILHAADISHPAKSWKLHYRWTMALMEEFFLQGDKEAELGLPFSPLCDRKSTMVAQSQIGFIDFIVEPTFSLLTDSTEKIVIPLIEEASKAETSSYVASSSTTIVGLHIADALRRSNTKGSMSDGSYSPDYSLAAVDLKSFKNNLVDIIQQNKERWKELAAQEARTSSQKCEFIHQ
High affinity cAMP-specific and IBMX-insensitive 3',5'-cyclic phosphodiesterase 8A (Homo sapiens), sequence (O60658 whole entry): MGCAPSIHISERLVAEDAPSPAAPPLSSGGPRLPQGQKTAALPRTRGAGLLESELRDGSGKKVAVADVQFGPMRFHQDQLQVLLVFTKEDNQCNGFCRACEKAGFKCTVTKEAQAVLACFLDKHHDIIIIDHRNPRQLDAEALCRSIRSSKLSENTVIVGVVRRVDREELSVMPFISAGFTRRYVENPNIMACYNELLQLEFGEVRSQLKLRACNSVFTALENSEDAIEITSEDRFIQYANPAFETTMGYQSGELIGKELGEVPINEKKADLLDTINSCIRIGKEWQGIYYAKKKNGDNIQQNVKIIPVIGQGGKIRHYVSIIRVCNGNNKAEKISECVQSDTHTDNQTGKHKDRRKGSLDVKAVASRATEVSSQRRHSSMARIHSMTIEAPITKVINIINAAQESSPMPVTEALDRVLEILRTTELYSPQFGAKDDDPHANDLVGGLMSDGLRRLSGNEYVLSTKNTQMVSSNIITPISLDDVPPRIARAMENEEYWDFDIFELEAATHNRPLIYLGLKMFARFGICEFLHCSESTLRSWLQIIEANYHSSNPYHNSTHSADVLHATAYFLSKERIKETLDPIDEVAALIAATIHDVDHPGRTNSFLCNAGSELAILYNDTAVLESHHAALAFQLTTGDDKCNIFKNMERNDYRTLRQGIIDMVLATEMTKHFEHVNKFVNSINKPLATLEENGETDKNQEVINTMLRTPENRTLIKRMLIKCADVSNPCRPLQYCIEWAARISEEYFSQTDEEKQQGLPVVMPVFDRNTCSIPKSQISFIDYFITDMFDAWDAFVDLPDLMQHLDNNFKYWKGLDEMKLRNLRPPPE
High affinity 3',5'-cyclic-AMP phosphodiesterase 7A (Homo sapiens), sequence (Q13946 whole entry): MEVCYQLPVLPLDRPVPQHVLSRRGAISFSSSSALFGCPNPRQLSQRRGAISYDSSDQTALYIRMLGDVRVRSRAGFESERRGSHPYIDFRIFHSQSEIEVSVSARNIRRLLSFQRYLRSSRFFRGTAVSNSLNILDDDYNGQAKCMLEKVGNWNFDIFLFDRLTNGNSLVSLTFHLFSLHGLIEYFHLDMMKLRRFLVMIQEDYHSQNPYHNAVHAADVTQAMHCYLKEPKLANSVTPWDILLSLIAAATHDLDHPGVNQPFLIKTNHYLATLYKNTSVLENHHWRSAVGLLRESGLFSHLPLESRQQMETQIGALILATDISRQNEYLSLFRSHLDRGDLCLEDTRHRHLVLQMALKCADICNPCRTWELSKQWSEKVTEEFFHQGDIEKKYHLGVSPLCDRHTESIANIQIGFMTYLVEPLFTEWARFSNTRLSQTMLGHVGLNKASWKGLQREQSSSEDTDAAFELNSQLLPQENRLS
Dual 3',5'-cyclic-AMP and -GMP phosphodiesterase 11A (Homo sapiens), sequence (Q9HCR9 whole entry, looked up): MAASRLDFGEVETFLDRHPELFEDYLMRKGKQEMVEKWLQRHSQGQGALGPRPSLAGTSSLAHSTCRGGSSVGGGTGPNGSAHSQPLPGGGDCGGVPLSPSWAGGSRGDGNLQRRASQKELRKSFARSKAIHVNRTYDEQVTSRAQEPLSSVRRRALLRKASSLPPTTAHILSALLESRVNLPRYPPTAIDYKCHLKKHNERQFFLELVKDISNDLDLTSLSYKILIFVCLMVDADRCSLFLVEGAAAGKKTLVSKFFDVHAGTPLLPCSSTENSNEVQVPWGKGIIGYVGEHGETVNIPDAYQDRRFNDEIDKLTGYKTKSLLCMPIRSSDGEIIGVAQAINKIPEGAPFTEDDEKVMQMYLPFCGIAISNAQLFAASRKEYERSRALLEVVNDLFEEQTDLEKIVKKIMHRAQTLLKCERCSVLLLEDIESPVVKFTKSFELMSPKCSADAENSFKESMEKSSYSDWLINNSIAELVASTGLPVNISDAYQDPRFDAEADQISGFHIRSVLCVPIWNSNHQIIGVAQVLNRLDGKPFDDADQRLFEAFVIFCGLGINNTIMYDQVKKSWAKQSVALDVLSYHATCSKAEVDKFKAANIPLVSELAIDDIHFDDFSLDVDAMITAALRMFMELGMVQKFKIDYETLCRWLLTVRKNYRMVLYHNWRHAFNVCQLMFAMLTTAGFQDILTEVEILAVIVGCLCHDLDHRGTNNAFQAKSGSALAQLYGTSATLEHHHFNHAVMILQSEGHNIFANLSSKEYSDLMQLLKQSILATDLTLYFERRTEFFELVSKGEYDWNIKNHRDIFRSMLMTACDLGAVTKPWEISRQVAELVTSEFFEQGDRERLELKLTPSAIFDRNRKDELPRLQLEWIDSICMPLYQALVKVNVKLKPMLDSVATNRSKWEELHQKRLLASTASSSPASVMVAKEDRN
High affinity cGMP-specific 3',5'-cyclic phosphodiesterase 9A (Homo sapiens), sequence (O76083 whole entry): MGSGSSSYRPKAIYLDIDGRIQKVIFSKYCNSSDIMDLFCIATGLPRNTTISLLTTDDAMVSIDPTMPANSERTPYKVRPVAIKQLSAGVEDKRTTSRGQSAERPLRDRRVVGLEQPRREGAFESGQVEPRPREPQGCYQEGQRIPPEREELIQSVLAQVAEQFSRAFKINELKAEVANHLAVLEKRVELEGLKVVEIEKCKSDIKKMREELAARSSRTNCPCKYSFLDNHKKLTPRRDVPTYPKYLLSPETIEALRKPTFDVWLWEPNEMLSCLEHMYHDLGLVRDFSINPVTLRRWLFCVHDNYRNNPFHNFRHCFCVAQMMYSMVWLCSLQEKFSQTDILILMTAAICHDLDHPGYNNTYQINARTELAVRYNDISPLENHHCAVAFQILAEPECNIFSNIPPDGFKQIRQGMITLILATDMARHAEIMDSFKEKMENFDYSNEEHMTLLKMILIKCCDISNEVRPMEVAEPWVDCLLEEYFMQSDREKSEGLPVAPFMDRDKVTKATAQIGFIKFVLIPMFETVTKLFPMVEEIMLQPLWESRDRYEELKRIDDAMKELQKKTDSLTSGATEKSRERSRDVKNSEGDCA

COc1ccc(CNC(=O)c2ccc(OC(F)F)c(OCC3CC3)c2)cc1
IC50 [1]: 0.301 µM | Ratio IC50 (Homo sapiens [2]): 2.8 | IC50 (Phosphodiesterase 4): 0.41 µM | IC50 [3]: 0.108 µM

COc1ccc(CNC(=O)c2ccc(OC)c(OC3CCCC3)c2)cc1
IC50 [1]: 1.03 µM | Ratio IC50 (Homo sapiens [2]): 3.6 | IC50 (Phosphodiesterase 4): 0.96 µM | IC50 [3]: 0.284 µM

COc1ccccc1OCCNC(=O)c1ccc(OC(F)F)c(OC2CCCC2)c1
IC50 (Phosphodiesterase 4): 12.4 µM

O=C(NCc1ccccc1)c1ccc(OC(F)F)c(OC2CCCC2)c1
IC50 (Phosphodiesterase 4): 2.2 µM

COc1ccc(CNC(=O)c2ccc(OC)c(OCC3CC3)c2)cc1OC
IC50 (Phosphodiesterase 4): > 100 µM

COc1ccc(CNC(=O)c2ccc(OC(F)F)c(OC3CCCC3)c2)cc1OC
IC50 (Phosphodiesterase 4): > 100 µM

COc1ccc(CNC(=O)c2ccc(OC(F)F)c(OC3CCCC3)c2)cc1
IC50 [1]: 0.976 µM | inhibition [4]: 2% | inhibition [5]: 1% | IC50 (Phosphodiesterase 4): 1.1 µM | inhibition [6]: 10% | inhibition [7]: 2% | inhibition [8]: 11% | inhibition [9]: 3% | inhibition [10]: 6% | inhibition [11]: 16% | inhibition [12]: 2% | IC50 [3]: 0.094 µM

COc1ccccc1OCCNC(=O)c1ccc(OC)c(OCC2CC2)c1
IC50 (Phosphodiesterase 4): 11.1 µM

COc1ccc(/C=N/OCC(O)CNN2CC(C)OC(C)C2)cc1OC1CCCC1 (stereo not drawn)
Ratio IC50 (Homo sapiens [13]): 85

COc1ccccc1OCCNC(=O)c1ccc(OC)c(OC2CCCC2)c1
IC50 (Phosphodiesterase 4): 18.3 µM

O=C(NCc1ccccc1)c1ccc(OC(F)F)c(OCC2CC2)c1
IC50 (Phosphodiesterase 4): 2.1 µM

COc1ccccc1OCCNC(=O)c1ccc(OC(F)F)c(OCC2CC2)c1
IC50 (Phosphodiesterase 4): 6.9 µM

COc1ccc(Cc2ccc(NC(N)=O)cc2)cc1-c1cccc(Cl)c1
Ratio IC50 (Homo sapiens [14]): 54

COc1ccc(CNC(=O)c2ccc(OC(F)F)c(OCC3CC3)c2)cc1OC
IC50 (Phosphodiesterase 4): > 100 µM

COc1ccccc1OCCNc1ccc(=O)n(Cc2ccc(OC)c(-c3cccc(Cl)c3)c2)n1
Ratio IC50 (Homo sapiens [15]): 13

COc1ccc([C@H](C)NC(=O)c2cccnc2Oc2ccc(F)cc2)cc1
Ratio IC50 (Homo sapiens [16]): 142

COc1ccc(CNC(=O)c2ccc(OC)c(OCC3CC3)c2)cc1
IC50 [1]: 1.09 µM | Ratio IC50 (Homo sapiens [2]): 3.2 | IC50 (Phosphodiesterase 4): 0.91 µM | IC50 [3]: 0.342 µM

COc1ccc(CNC(=O)c2ccc(OC)c(OC3CCCC3)c2)cc1OC
IC50 (Phosphodiesterase 4): > 100 µM
